From ChEMBL document CHEMBL1138216, “Design and synthesis of novel derivatives of the muscarinic agonist tetra(ethylene glycol)(3-methoxy-1,2,5-thiadiazol-4-yl) [3-(1-methyl-1,2,5,6-tetrahydropyrid-3-yl)-1,2,5-thiadiazol-4-yl] ether (CDD-0304): effects of structural modifications on the binding and activity at muscarinic receptor …” (J Med Chem, 2006) come the findings set out here.

Each structure is given as a SMILES string. Substitutions are numbered along the chain they refer to. Calls of active or inactive are those of the source. The calls are words filed in the database; no cut-off is given here.

Assay [1] deals with T1, Muscarinic acetylcholine receptor M1 (Homo sapiens) (UniProt P11229).
T1 sequence (whole entry): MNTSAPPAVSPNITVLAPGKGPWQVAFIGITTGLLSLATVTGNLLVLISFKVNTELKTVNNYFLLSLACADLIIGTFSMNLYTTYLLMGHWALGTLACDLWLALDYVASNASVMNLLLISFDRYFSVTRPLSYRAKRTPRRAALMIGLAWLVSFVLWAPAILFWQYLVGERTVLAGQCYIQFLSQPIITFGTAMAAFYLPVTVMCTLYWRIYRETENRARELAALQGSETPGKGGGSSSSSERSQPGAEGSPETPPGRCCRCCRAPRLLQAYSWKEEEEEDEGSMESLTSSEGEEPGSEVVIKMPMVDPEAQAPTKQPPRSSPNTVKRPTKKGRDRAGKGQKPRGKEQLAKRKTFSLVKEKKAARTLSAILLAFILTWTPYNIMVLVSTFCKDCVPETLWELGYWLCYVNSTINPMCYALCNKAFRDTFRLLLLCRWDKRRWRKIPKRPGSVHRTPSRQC
Put plainly: Agonist activity at human M1 receptor expressed in A9 L cells assessed as stimulation of phosphoinositide hydrolysis relative to carbachol. Format: functional, cell-based. The following applies: L929. The essentials:
(§1)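 A9 L cells stably expressing the receptor, seeded 24 h, labelled overnight with 10 µCi/mL [3H]inositol in inositol-free DMEM; ligands in HBSS with 10 mM LiCl, 20 mM HEPES, 37 °C, 1 h; formic acid extraction, inositol phosphates counted by SPA beads.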

Assay [2] concerns the target Muscarinic acetylcholine receptor M3 (Homo sapiens, UniProt P20309). Put plainly: Agonist activity at human M3 receptor expressed in A9 L cells assessed as stimulation of phosphoinositide hydrolysis relative to carbachol. The settings on record: L929. Format: functional, cell-based. The method in brief:
as §1

For assay [3], the target named is T2, Muscarinic acetylcholine receptor M5 (Homo sapiens) (UniProt P08912).
T2 sequence (whole entry): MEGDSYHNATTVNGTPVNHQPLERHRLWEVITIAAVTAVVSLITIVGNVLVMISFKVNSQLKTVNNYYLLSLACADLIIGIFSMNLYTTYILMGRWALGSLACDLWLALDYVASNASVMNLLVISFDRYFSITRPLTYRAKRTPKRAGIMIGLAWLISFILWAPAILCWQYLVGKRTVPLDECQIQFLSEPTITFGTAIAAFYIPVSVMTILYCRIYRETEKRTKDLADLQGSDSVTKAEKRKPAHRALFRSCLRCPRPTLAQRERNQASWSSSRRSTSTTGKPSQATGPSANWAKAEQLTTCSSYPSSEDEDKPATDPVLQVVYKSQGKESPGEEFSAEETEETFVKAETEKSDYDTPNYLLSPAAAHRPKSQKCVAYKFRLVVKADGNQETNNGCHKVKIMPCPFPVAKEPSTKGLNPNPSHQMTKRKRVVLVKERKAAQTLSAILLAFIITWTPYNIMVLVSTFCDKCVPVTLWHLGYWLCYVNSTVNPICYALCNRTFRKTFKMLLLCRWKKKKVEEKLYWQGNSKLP
Put plainly: Agonist activity at human M5 receptor expressed in A9 L cells assessed as stimulation of phosphoinositide hydrolysis relative to carbachol. Format: functional, cell-based. The settings on record: L929. The essentials: as §1

Assay [4] relates to T3, Muscarinic acetylcholine receptor M1 (Homo sapiens), P11229 [E170K].
T3 sequence (whole entry): T1 sequence (whole entry) with E170K
Put plainly: Agonist activity at human M1 receptor E170K mutant expressed in A9 L cells assessed as stimulation of phosphoinositide hydrolysis relative to carbachol. Format: functional, cell-based. The settings on record: L929. The essentials: as §1

Assay [5] has as its system T4, Muscarinic acetylcholine receptor M1 (Homo sapiens), P11229 [Q185E].
T4 sequence (whole entry): T1 sequence (whole entry) with Q185E
Put plainly: Agonist activity at human M1 receptor Q185E mutant expressed in A9 L cells assessed as stimulation of phosphoinositide hydrolysis relative to carbachol. Format: functional, cell-based. The following applies: L929. The essentials: as §1

Assay [6] concerns the target T5, Muscarinic acetylcholine receptor M4 (Homo sapiens) (UniProt P08173).
T5 sequence (whole entry): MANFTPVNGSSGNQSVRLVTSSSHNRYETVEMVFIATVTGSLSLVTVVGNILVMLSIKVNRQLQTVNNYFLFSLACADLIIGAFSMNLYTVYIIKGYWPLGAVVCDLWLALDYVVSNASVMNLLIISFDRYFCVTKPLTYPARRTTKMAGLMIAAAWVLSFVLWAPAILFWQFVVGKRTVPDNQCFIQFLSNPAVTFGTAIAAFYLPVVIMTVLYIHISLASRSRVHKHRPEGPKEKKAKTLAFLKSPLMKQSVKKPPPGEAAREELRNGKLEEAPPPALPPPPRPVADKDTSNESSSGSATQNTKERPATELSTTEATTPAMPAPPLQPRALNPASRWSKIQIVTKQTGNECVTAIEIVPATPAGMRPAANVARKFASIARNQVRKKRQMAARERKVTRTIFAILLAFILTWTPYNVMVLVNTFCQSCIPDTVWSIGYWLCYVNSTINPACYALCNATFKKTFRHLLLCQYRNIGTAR
Put plainly: Activity at human M4 receptor assessed as inhibition of forskolin-stimulated cAMP accumulation relative to carbachol. Format: functional. (Changes in cAMP serve as a functional read-out for many G protein-coupled receptors.)

For assay [7], the target named is T6, Muscarinic acetylcholine receptor M1/M5 chimeric protein (Homo sapiens) (UniProt P11229+P08912). Put plainly: Agonist activity at human M1/M5(o3) chimeric receptor expressed in A9 L cells assessed as stimulation of phosphoinositide hydrolysis relative to carbachol. The settings on record: L929. Format: functional, cell-based. The essentials: as §1
Assay [8] deals with T6, Muscarinic acetylcholine receptor M1/M5 chimeric protein (Homo sapiens). Put plainly: Agonist activity at human M1/M5(o2o3) chimeric receptor expressed in A9 L cells assessed as stimulation of phosphoinositide hydrolysis relative to carbachol. The settings on record: L929. Format: functional, cell-based. The essentials: as §1

Muscarinic acetylcholine receptor M3, sequence (P20309 whole entry, looked up): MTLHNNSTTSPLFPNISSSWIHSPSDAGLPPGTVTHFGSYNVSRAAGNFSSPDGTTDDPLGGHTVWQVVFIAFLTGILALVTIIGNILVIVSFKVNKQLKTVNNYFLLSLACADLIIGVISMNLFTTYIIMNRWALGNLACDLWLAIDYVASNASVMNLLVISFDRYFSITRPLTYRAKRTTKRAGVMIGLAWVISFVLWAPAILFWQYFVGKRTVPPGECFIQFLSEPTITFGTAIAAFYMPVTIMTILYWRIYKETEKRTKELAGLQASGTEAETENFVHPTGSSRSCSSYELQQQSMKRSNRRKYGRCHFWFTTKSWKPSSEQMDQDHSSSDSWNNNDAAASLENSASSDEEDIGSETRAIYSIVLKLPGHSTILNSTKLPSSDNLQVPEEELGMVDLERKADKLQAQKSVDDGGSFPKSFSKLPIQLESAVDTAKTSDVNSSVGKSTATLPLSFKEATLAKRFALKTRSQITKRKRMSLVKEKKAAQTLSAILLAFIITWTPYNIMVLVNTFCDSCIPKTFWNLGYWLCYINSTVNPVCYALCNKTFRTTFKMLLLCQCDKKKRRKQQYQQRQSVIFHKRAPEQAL

`COc1nsnc1OCCOCCOCCOCCOc1nsnc1C1=CCCN(C)C1`: the Smax in assay [1] was 47%; in assay [4] it was 27%; in assay [5], 14%; in assay [7], 9.7%; in assay [8] it was 5.3%. Besides, the outcome in assay [2] and in assay [3] was inactive. In addition, the Imax in assay [6] is 40%.
Turning to `CCCCCCOc1nsnc1C1=CCCN(C)C1` [XANOMELINE], the Smax in assay [1] turned out to be 71%; in assay [2], 80%; in assay [3] it was 43%; in assay [4], 31%; in assay [5], 86%; in assay [7], 21%. Further, in assay [8], the Smax worked out at 20%. Also, in assay [6], the Imax was 77%.
